In the experiment the target is Mu-type opioid receptor (Rattus norvegicus, UniProt P33535). The experiment in a line: Displacement of [3H]DAMGO from mu opioid receptor in rat brain membranes incubated for 45 mins by liquid scintillation counting method. An outline of the steps:
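Rat brain membranes (cerebella removed; 0.3–0.5 mg protein) in 50 mM Tris-HCl, pH 7.4, were incubated 45 min at 35 °C with 1 nM [3H]DAMGO (MOR) or 0.5 nM [3H][Ile5,6]deltorphin II (DOR) plus varied test concentrations. Nonspecific binding was set with 10 μM naloxone. Samples were GF/C filtered, washed and scintillation counted. Ki was obtained by Cheng–Prusoff; duplicates, 3–4 experiments.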
(Displacement assays read how much labelled ligand stays bound in the presence of the test substance.)

Mu-type opioid receptor, sequence (P33535 whole entry): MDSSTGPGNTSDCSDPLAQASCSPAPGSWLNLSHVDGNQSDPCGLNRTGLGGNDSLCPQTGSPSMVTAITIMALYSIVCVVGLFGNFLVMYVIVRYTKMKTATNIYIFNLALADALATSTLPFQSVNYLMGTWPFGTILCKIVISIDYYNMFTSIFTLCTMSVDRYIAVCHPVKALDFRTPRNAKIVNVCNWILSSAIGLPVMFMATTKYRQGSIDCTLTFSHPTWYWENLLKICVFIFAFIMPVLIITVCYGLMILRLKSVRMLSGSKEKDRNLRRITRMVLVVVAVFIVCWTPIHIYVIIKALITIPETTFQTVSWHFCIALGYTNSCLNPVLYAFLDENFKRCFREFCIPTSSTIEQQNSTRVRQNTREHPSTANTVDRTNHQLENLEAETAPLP

On to `CO[C@@]12CC[C@@H](N[C@@H](CC(N)=O)C(=O)O)[C@@H]3Oc4c(O)ccc5c4[C@@]31CCN(C)[C@@H]2C5`, for which the affinity corresponds to a Ki of 1.3 nM.

One may read the Ki as the dissociation constant of the complex between target and ligand, obtained from inhibition or displacement.

The values above are taken from BindingDB's records for doi:10.1021/acs.jmedchem.8b01327 (2019).
